# Reference: ChEMBL document CHEMBL1153837, “Intracellular pharmacokinetics of once versus twice daily zidovudine and lamivudine in adolescents” (Antimicrob Agents Chemother, 2007)
# How the values were obtained:
# Homo sapiens [1] = organism: Homo sapiens; assay: AUC in HIV-infected human assessed as Lamivudine diphosphate level in PBMC at 300 mg QD for 7 days in presence of zidovudine; type: ADME, organism-based; settings: in vivo, 168 h
# Summary of the method: (§1)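 Adolescents on Combivir QD (two tablets) gave a predose morning sample, then bloods at 2, 4, 6, 12 and 24 h. PBMC were lysed in 70% methanol (15 mM Tris pH 7.0) and anion-exchange cartridges separated MP/DP/TP by KCl step elution. Fractions were dephosphorylated with acid phosphatase, then ZDV or 3TC was measured by RIA (LOQ 0.15 ng/ml). Noncompartmental parameters; AUC by trapezoidal method; undetectables set to half LLOQ.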
# Homo sapiens [2] = assay: Drug metabolism in HIV-infected human PBMC assessed as lamivudine monophosphate level at 300 mg administered in two courses, first QD for 7 days followed by BID for 7 to 14 days and second course the subjects were switched to the other regimen measured per 10^6 cells in presence of lamivudine
# Homo sapiens [3] = organism: Homo sapiens; assay: Cmax in HIV-infected human assessed as Lamivudine monophosphate level in PBMC at 300 mg QD for 7 days measured per 10^6 cells in presence of zidovudine; type: ADME, organism-based; design: dose 300 mg; settings: 168 h; summary of the method: as §1
# Homo sapiens [4] = organism: Homo sapiens; assay: Cmax in HIV-infected human assessed as Lamivudine triphosphate level in PBMC at 300 mg QD for 7 days measured per 10^6 cells in presence of zidovudine; type: ADME, organism-based; design: dose 300 mg; settings: 168 h; summary of the method: as §1
# Homo sapiens [5] = organism: Homo sapiens; assay: AUC in HIV-infected human assessed as Lamivudine triphosphate level in PBMC at 300 mg QD for 7 days in presence of zidovudine; type: ADME, organism-based; settings: in vivo, 168 h; summary of the method: as §1
# Homo sapiens [6] = organism: Homo sapiens; assay: Tmax in HIV-infected human assessed as Lamivudine monophosphate level in PBMC at 300 mg QD for 7 days in presence of zidovudine; type: ADME, organism-based; settings: in vivo, 168 h; summary of the method: as §1
# Homo sapiens [7] = organism: Homo sapiens; assay: Tmax in HIV-infected human assessed as Lamivudine diphosphate level in PBMC at 300 mg QD for 7 days in presence of zidovudine; type: ADME, organism-based; settings: in vivo, 168 h; summary of the method: as §1
# Homo sapiens [8] = organism: Homo sapiens; assay: AUC in HIV-infected human assessed as Lamivudine monophosphate level in PBMC at 300 mg QD for 7 days in presence of zidovudine; type: ADME, organism-based; settings: in vivo, 168 h; summary of the method: as §1
# Homo sapiens [9] = assay: Drug metabolism in HIV-infected human PBMC assessed as lamivudine parent-drug level at 300 mg administered in two courses, first QD for 7 days followed by BID for 7 to 14 days and second course the subjects were switched to the other regimen measured per 10^6 cells in presence of zidovudine
# Homo sapiens [10] = organism: Homo sapiens; assay: Cmax in HIV-infected human assessed as Lamivudine diphosphate level in PBMC at 300 mg QD for 7 days measured per 10^6 cells in presence of zidovudine; type: ADME, organism-based; design: dose 300 mg; settings: 168 h; summary of the method: as §1
# Homo sapiens [11] = assay: Drug metabolism in HIV-infected human PBMC assessed as lamivudine diphosphate level at 300 mg administered in two courses, first QD for 7 days followed by BID for 7 to 14 days and second course the subjects were switched to the other regimen measured per 10^6 cells in presence of lamivudine
# Homo sapiens [12] = organism: Homo sapiens; assay: Tmax in HIV-infected human assessed as Lamivudine triphosphate level in PBMC at 300 mg QD for 7 days in presence of zidovudine; type: ADME, organism-based; settings: in vivo, 168 h; summary of the method: as §1
# Homo sapiens [13] = assay: Drug metabolism in HIV-infected human PBMC assessed as lamivudine parent-drug level at 300 mg administered in two courses, first BID for 7 to 14 days followed by QD for 7 days and second course the subjects were switched to the other regimen measured per 10^6 cells in presence of zidovudine
# Homo sapiens [14] = assay: Drug metabolism in HIV-infected human PBMC assessed as lamivudine monophosphate level at 300 mg administered in two courses, first BID for 7 to 14 days followed by QD for 7 days and second course the subjects were switched to the other regimen measured per 10^6 cells in presence of lamivudine
# Homo sapiens [15] = organism: Homo sapiens; assay: Tmax in HIV-infected human assessed as zidovudine diphosphate level in PBMC at 600 mg QD for 7 days in presence of Lamivudine; type: ADME, organism-based; settings: in vivo, 168 h; summary of the method: as §1
# [16] = Half life in HIV-infected human at 300 mg, po bid; settings: in vivo
# Homo sapiens [17] = assay: Drug metabolism in HIV-infected human PBMC assessed as zidovudine triphosphate level at 600 mg administered in two courses, first BID for 7 to 14 days followed by QD for 7 days and second course the subjects were switched to the other regimen measured per 10^6 cells in presence of Lamivudine; type: ADME, organism-based
# Summary of the method: (§2)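 Randomized crossover of Combivir: 600 mg ZDV/300 mg 3TC QD versus 300 mg/150 mg BID, in either order. Predose morning PBMC samples were taken on each regimen. Metabolites were separated on QMA cartridges, acid-phosphatase dephosphorylated, C-18 cleaned and quantified by RIA, reported per 10⁶ cells. Values below LLOQ were imputed as half LLOQ. Regimens were compared by Wilcoxon rank-sum; BID/QD ratios as medians with 95% CI.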
# Homo sapiens [18] = organism: Homo sapiens; assay: Tmax in HIV-infected human assessed as zidovudine monophosphate level in PBMC at 600 mg QD for 7 days in presence of Lamivudine; type: ADME, organism-based; settings: in vivo, 168 h; summary of the method: as §1
# Homo sapiens [19] = organism: Homo sapiens; assay: Tmax in HIV-infected human assessed as zidovudine triphosphate level in PBMC at 600 mg QD for 7 days in presence of Lamivudine; type: ADME, organism-based; settings: in vivo, 168 h; summary of the method: as §1
# Homo sapiens [20] = assay: Drug metabolism in HIV-infected human PBMC assessed as zidovudine diphosphate level at 600 mg administered in two courses, first QD for 7 days followed by BID for 7 to 14 days and second course the subjects were switched to the other regimen measured per 10^6 cells in presence of Lamivudine; type: ADME, organism-based; summary of the method: as §2
# Homo sapiens [21] = assay: Drug metabolism in HIV-infected human PBMC assessed as zidovudine monophosphate level at 600 mg administered in two courses, first BID for 7 to 14 days followed by QD for 7 days and second course the subjects were switched to the other regimen measured per 10^6 cells in presence of Lamivudine; type: ADME, organism-based; summary of the method: as §2
# Homo sapiens [22] = assay: Drug metabolism in HIV-infected human PBMC assessed as zidovudine parent-drug level at 600 mg administered in two courses, first BID for 7 to 14 days followed by QD for 7 days and second course the subjects were switched to the other regimen measured per 10^6 cells in presence of Lamivudine; type: ADME, organism-based; summary of the method: as §2
# Homo sapiens [23] = organism: Homo sapiens; assay: AUC in HIV-infected human assessed as zidovudine monophosphate level in PBMC at 600 mg QD for 7 days in presence of Lamivudine; type: ADME, organism-based; settings: in vivo, 168 h; summary of the method: as §1
# Homo sapiens [24] = assay: Drug metabolism in HIV-infected human PBMC assessed as zidovudine monophosphate level at 600 mg administered in two courses, first QD for 7 days followed by BID for 7 to 14 days and second course the subjects were switched to the other regimen measured per 10^6 cells in presence of Lamivudine; type: ADME, organism-based; summary of the method: as §2
# Homo sapiens [25] = organism: Homo sapiens; assay: AUC in HIV-infected human assessed as zidovudine diphosphate level in PBMC at 600 mg QD for 7 days in presence of Lamivudine; type: ADME, organism-based; settings: in vivo, 168 h; summary of the method: as §1
# Homo sapiens [26] = organism: Homo sapiens; assay: Cmax in HIV-infected human assessed as zidovudine triphosphate level in PBMC at 600 mg QD for 7 days measured per 10^6 cells in presence of Lamivudine; type: ADME, organism-based; design: dose 600 mg; settings: 168 h; summary of the method: as §1
# [27] = Half life in HIV-infected human at 600 mg, po qd; settings: in vivo
# Homo sapiens [28] = assay: Drug metabolism in HIV-infected human PBMC assessed as zidovudine triphosphate level at 600 mg administered in two courses, first QD for 7 days followed by BID for 7 to 14 days and second course the subjects were switched to the other regimen measured per 10^6 cells in presence of Lamivudine; type: ADME, organism-based; summary of the method: as §2
# Homo sapiens [29] = organism: Homo sapiens; assay: Cmax in HIV-infected human assessed as zidovudine monophosphate level in PBMC at 600 mg QD for 7 days measured per 10^6 cells in presence of Lamivudine; type: ADME, organism-based; design: dose 600 mg; settings: 168 h; summary of the method: as §1
# [30] = Half life in HIV-infected human plasma at 1500 mg; type: ADME, cell-free
# Homo sapiens [31] = organism: Homo sapiens; assay: AUC in HIV-infected human assessed as zidovudine triphosphate level in PBMC at 600 mg QD for 7 days in presence of Lamivudine; type: ADME, organism-based; settings: in vivo, 168 h; summary of the method: as §1
# Homo sapiens [32] = assay: Drug metabolism in HIV-infected human PBMC assessed as zidovudine parent-drug level at 600 mg administered in two courses, first QD for 7 days followed by BID for 7 to 14 days and second course the subjects were switched to the other regimen measured per 10^6 cells in presence of Lamivudine; type: ADME, organism-based; summary of the method: as §2
# Homo sapiens [33] = organism: Homo sapiens; assay: Cmax in HIV-infected human assessed as zidovudine diphosphate level in PBMC at 600 mg QD for 7 days measured per 10^6 cells in presence of Lamivudine; type: ADME, organism-based; design: dose 600 mg; settings: 168 h; summary of the method: as §1
# Homo sapiens [34] = assay: Drug metabolism in HIV-infected human PBMC assessed as zidovudine diphosphate level at 600 mg administered in two courses, first BID for 7 to 14 days followed by QD for 7 days and second course the subjects were switched to the other regimen measured per 10^6 cells in presence of Lamivudine; type: ADME, organism-based; summary of the method: as §2
smiles,measurement,setting,value
Nc1ccn([C@@H]2CS[C@H](CO)O2)c(=O)n1 [LAMIVUDINE],AUC,Homo sapiens [1],70.01 pmol
same,lamivudine monophosphate uptake,Homo sapiens [2],282 pmol
same,Cmax,Homo sapiens [3],760 fmol
same,Cmax,Homo sapiens [4],4840 fmol
same,AUC,Homo sapiens [5],65.19 pmol
same,Tmax,Homo sapiens [6],6.3 h
same,Tmax,Homo sapiens [7],6.37 h
same,AUC,Homo sapiens [8],10.42 pmol
same,lamivudine parent-drug uptake,Homo sapiens [9],302 pmol
same,Cmax,Homo sapiens [10],4424 fmol
same,lamivudine diphosphate uptake,Homo sapiens [11],1934 pmol
same,Tmax,Homo sapiens [12],6.67 h
same,lamivudine parent-drug uptake,Homo sapiens [13],437 pmol
same,lamivudine monophosphate uptake,Homo sapiens [14],396 pmol
Cc1cn([C@H]2C[C@H](N=[N+]=[N-])[C@@H](CO)O2)c(=O)[nH]c1=O [ZIDOVUDINE],Tmax,Homo sapiens [15],3.48 h
same,half-life,[16],5.48 h
same,Drug uptake,Homo sapiens [17],15.4 fmol
same,Tmax,Homo sapiens [18],2.44 h
same,Tmax,Homo sapiens [19],4.74 h
same,Drug uptake,Homo sapiens [20],11.5 fmol
same,Drug uptake,Homo sapiens [21],75.3 fmol
same,Drug uptake,Homo sapiens [22],23.5 fmol
same,AUC,Homo sapiens [23],11883 fmol
same,Drug uptake,Homo sapiens [24],76.2 fmol
same,AUC,Homo sapiens [25],627 fmol
same,Cmax,Homo sapiens [26],43.9 fmol
same,half-life,[27],6.3 h
same,Drug uptake,Homo sapiens [28],9.3 fmol
same,Cmax,Homo sapiens [29],2997.65 fmol
same,half-life,[30],1 h
same,AUC,Homo sapiens [31],502 fmol
same,Drug uptake,Homo sapiens [32],23.5 fmol
same,Cmax,Homo sapiens [33],62.47 fmol
same,Drug uptake,Homo sapiens [34],12.2 fmol
